Source: ChEMBL document CHEMBL4715911, “Quest for a potent antimalarial drug lead: Synthesis and evaluation of 6,7-dimethoxyquinazoline-2,4-diamines” (Bioorg Med Chem, 2021)

Columns and labels:
L6 = assay: Cytotoxicity against rat L6 cells assessed as reduction in cell viability incubated for 70 hrs by resazurin dye based fluorescence assay; conditions: L6, 70 h
Summary of the method: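 L6 rat skeletal myoblasts seeded at 4000 cells/well in RPMI 1640 with 1% L-glutamine and 10% FBS. Eleven 3-fold drug dilutions (100 to 0.002 µg/mL) added 24 h after seeding, then 70 h incubation. Resazurin added for 2 h. Fluorescence read at ex 536/em 588 nm. IC50 from 4-parameter logistic fit, average of two independent determinations.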

[1] = Selectivity index, ratio of IC50 for cytotoxicity against rat L6 cells to IC50 for antimalarial activity against Plasmodium falciparum NF54; assay type: toxicity, cell-based; conditions: read-out: Ratio IC50
Summary of the method: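 SI calculated as L6 cytotoxicity IC50 divided by P. falciparum NF54 IC50, both measured in parallel in vitro assays.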

Plasmodium falciparum = assay: Antimalarial activity against Plasmodium falciparum NF54 assessed as inhibition of parasite growth incubated for 48 hrs by [3H]hypoxanthine incorporation assay based liquid scintillation counting method; assay type: functional, organism-based
Summary of the method: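 ³H-hypoxanthine incorporation against erythrocytic P. falciparum NF54 (drug-sensitive). Culture in hypoxanthine-free RPMI 1640 with HEPES, NaHCO3, neomycin and Albumax, on human A+ red cells at 2.5% hematocrit, 0.3% parasitemia. Eleven 3-fold dilutions spanning 100 to 0.002 µg/mL. 37 °C in 4% CO2/3% O2/93% N2. Label (0.5 µCi) added after 48 h, then a further 24 h. Scintillation counting. IC50 from 4-parameter logistic fit, average of two independent determinations.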

Plasmodium berghei [2] = assay: Antimalarial activity against Plasmodium berghei NK65 infected in ICR mouse assessed as reduction in parasitemia at 50 mg/kg, po qd for 4 days by Diff-Quik staining based microscopic method (reference value: 0%); assay type: functional; conditions: 96 h, time 4 day
Plasmodium berghei [3] = assay: Antimalarial activity against Plasmodium berghei NK65 infected in ICR mouse assessed as animal mean survival days at 50 mg/kg, po qd for 4 days (reference value: 6.2 +/- 0.5 day); assay type: functional; conditions: time 4 day
Plasmodium berghei [4] = assay: Antimalarial activity against Plasmodium berghei NK65 infected in ICR mouse assessed as parasitemia at 50 mg/kg, po qd for 4 days by Diff-Quik staining based microscopic method (reference value: 28.4 +/- 10.2%); assay type: functional; conditions: time 4 day
Plasmodium berghei [5] = assay: Antimalarial activity against Plasmodium berghei NK65 infected in ICR mouse assessed as animal mean survival days at 66.3 mg/kg, po qd for 4 days (reference value: 6.2 day); assay type: functional; conditions: time 4 day
Plasmodium berghei [6] = assay: Antimalarial activity against Plasmodium berghei NK65 infected in ICR mouse assessed as reduction in parasitemia at 66.3 mg/kg, po qd for 4 days by Diff-Quik staining based microscopic method (reference value: 0%); assay type: functional; conditions: 96 h, time 4 day
Plasmodium berghei [7] = assay: Antimalarial activity against Plasmodium berghei NK65 infected in ICR mouse assessed as animal mean survival days at 63.7 mg/kg, po qd for 4 days (reference value: 6.2 day); assay type: functional; conditions: time 4 day
Plasmodium berghei [8] = assay: Antimalarial activity against Plasmodium berghei NK65 infected in ICR mouse assessed as reduction in parasitemia at 63.7 mg/kg, po qd for 4 days by Diff-Quik staining based microscopic method (reference value: 0%); assay type: functional; conditions: 96 h, time 4 day
Plasmodium berghei [9] = assay: Antimalarial activity against Plasmodium berghei NK65 infected in ICR mouse assessed as animal mean survival days at 59 mg/kg, po qd for 4 days (reference value: 6.2 day); assay type: functional; conditions: time 4 day
Plasmodium berghei [10] = assay: Antimalarial activity against Plasmodium berghei NK65 infected in ICR mouse assessed as reduction in parasitemia at 59 mg/kg, po qd for 4 days by Diff-Quik staining based microscopic method (reference value: 0%); assay type: functional; conditions: 96 h, time 4 day
Plasmodium berghei [11] = assay: Antimalarial activity against Plasmodium berghei NK65 infected in ICR mouse assessed as animal mean survival days at 57 mg/kg, po qd for 4 days (reference value: 6.2 day); assay type: functional; conditions: time 4 day
Plasmodium berghei [12] = assay: Antimalarial activity against Plasmodium berghei NK65 infected in ICR mouse assessed as reduction in parasitemia at 57 mg/kg, po qd for 4 days by Diff-Quik staining based microscopic method (reference value: 0%); assay type: functional; conditions: 96 h, time 4 day
Plasmodium berghei [13] = assay: Antimalarial activity against Plasmodium berghei NK65 infected in ICR mouse assessed as animal mean survival days at 58.4 mg/kg, po qd for 4 days (reference value: 6.2 day); assay type: functional; conditions: time 4 day
Plasmodium berghei [14] = assay: Antimalarial activity against Plasmodium berghei NK65 infected in ICR mouse assessed as reduction in parasitemia at 58.4 mg/kg, po qd for 4 days by Diff-Quik staining based microscopic method (reference value: 0%); assay type: functional; conditions: 96 h, time 4 day
Plasmodium berghei [15] = assay: Antimalarial activity against Plasmodium berghei NK65 infected in ICR mouse assessed as reduction in parasitemia at 58.2 mg/kg, po qd for 4 days by Diff-Quik staining based microscopic method (reference value: 0%); assay type: functional; conditions: 96 h, time 4 day
Plasmodium berghei [16] = assay: Antimalarial activity against Plasmodium berghei NK65 infected in ICR mouse assessed as animal mean survival days at 58.2 mg/kg, po qd for 4 days (reference value: 6.2 +/-0.5 day); assay type: functional; conditions: time 4 day
Plasmodium berghei [17] = assay: Antimalarial activity against Plasmodium berghei NK65 infected in po dosed ICR mouse assessed as increase in mean survival days for administered for 4 days; assay type: functional, organism-based; conditions: dose 50-100 mg/kg, time 4.0 day
Summary of the method: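 Female ICR mice (25–27 g) infected via tail vein with 2×10^7 P. berghei NK65 parasitized RBC. Oral dosing in 0.5% methyl cellulose at 4 h post-infection, then days 1–3. Survival days recorded and mean survival days compared with vehicle controls. Student's t-test and Kaplan-Meier analysis applied. Mice without parasitemia at day 30 counted as cured.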

Compound | IC50 (L6) | selectivity ratio [1] | IC50 (Plasmodium falciparum) | also measured
CCCCNc1nc(NCc2cccnc2)nc2cc(OC)c(OC)cc12 | 11.1 µM | 5120 | 0.00217 µM | 
CCCCNc1nc(NCCCC)c2cc(OC)c(OC)cc2n1 | 3.67 µM | 1750 | 0.0021 µM | 
CCNc1nc(OC)nc2cc(OC)c(OC)cc12 | 67.3 µM | 1.9 | 34.8 µM | 
COc1cc2nc(Nc3ccncc3)nc(Nc3ccccc3C)c2cc1OC | 213 µM | 4350 | 0.049 µM | 
CCNc1nc(Cl)nc2cc(OC)c(OC)cc12 | 52.6 µM | 3.33 | 15.8 µM | 
COc1cc2nc(N3CCCC3)nc(NCc3cccnc3)c2cc1OC | 27.3 µM | 2000 | 0.0136 µM | 
COc1cc2nc(Nc3ccncc3)nc(NC(C)C)c2cc1OC | 81.4 µM | 28000 | 0.0029 µM | 
COc1cc2nc(N3CCCC3)nc(NC(C)C)c2cc1OC | 12.5 µM | 3430 |  | 
COc1cc2nc(Nc3ccncc3)nc(NCc3cccnc3)c2cc1OC | 138 µM | 10700 | 0.0128 µM | 
COc1cc2nc(N3CCCC3)nc(N3CCCC3)c2cc1OC | 3.96 µM | 3.8 | 1.04 µM | 
CCCCNc1nc(NCc2ccccn2)nc2cc(OC)c(OC)cc12 | 10.6 µM | 1000 | 0.0109 µM | 
COc1cc2nc(Nc3cccnc3)nc(Nc3ccccc3C)c2cc1OC | 170 µM | 8250 | 0.0206 µM | 
CCNc1nc(Nc2cccnc2)nc2cc(OC)c(OC)cc12 | 112 µM | 18200 | 0.00614 µM | 
COc1cc2nc(N3CCCC3)nc(Nc3ccccc3C)c2cc1OC | 8.46 µM | 257 | 0.0329 µM | inhibition in vivo at 50 mg/kg (Plasmodium berghei [2]): 26.8%; MSD (Plasmodium berghei [3]): 6.8 days; Activity (Plasmodium berghei [4]): 23.4%
COc1cc2nc(Nc3ccncc3)nc(NCc3ccncc3)c2cc1OC.Cl.Cl |  |  |  | MSD (Plasmodium berghei [5]): 7.7 days; inhibition in vivo at 66.3 mg/kg (Plasmodium berghei [6]): 29.4%
CCCCNc1nc(NCc2ccncc2)nc2cc(OC)c(OC)cc12 | 11 µM | 1360 | 0.00816 µM | 
COc1cc2nc(Nc3cccnc3)nc(NC(C)C)c2cc1OC | 249 µM | 16900 | 0.0147 µM | 
COc1cc2nc(Nc3ccncc3)nc(NCc3cccnc3)c2cc1OC.Cl.Cl |  |  |  | MSD (Plasmodium berghei [5]): 8.7 days; inhibition in vivo at 66.3 mg/kg (Plasmodium berghei [6]): 27.1%
CCCCCCCCNc1nc(Nc2ccncc2)nc2cc(OC)c(OC)cc12 | 1.76 µM | 241 | 0.0073 µM | 
CCCCNc1nc(NCC)c2cc(OC)c(OC)cc2n1 | 5.29 µM | 230 | 0.023 µM | 
COc1cc2nc(N3CCCC3)nc(NCc3ccccc3)c2cc1OC | 9.49 µM | 1900 | 0.00549 µM | 
CCCCNc1nc(NCCCC)c2ccccc2n1 | 3.01 µM | 25.6 | 0.121 µM | 
COc1cc2nc(Nc3ccncc3)nc(Nc3ccccc3C(F)(F)F)c2cc1OC | 138 µM | 6100 | 0.0226 µM | 
CCCCNc1ncnc2cc(OC)c(OC)cc12 | 73.6 µM | 15.6 | 4.71 µM | 
CCNc1nc(NCCc2ccccc2)nc2cc(OC)c(OC)cc12 | 1.68 µM | 99 | 0.017 µM | 

Compound | IC50 (L6) | selectivity ratio [1] | IC50 (Plasmodium falciparum) | also measured
COc1cc2nc(Nc3ccncc3)nc(NC(C)c3ccccc3)c2cc1OC.Cl.Cl (stereo not drawn) |  |  |  | MSD (Plasmodium berghei [7]): 8.3 days; inhibition in vivo at 63.7 mg/kg (Plasmodium berghei [8]): 6.6%
CCCCNc1nc(NCCCOCC)nc2cc(OC)c(OC)cc12 | 4.46 µM | 161 | 0.0276 µM | 
COc1cc2nc(N3CCCC3)nc(NCc3cccnc3)c2cc1OC.Cl |  |  |  | MSD (Plasmodium berghei [9]): 8 days; inhibition in vivo at 59 mg/kg (Plasmodium berghei [10]): 80.3%
CCCCCCCCNc1nc(N2CCCC2)nc2cc(OC)c(OC)cc12.Cl |  |  |  | MSD (Plasmodium berghei [11]): 6.7 days; inhibition in vivo at 57 mg/kg (Plasmodium berghei [12]): 48.8%
COc1cc2nc(N3CCCC3)nc(NC(C)CCc3ccccc3)c2cc1OC (stereo not drawn) | 4.48 µM | 613 | 0.0073 µM | 
CCNc1nc(Nc2ccncc2)nc2cc(OC)c(OC)cc12 | 55.1 µM | 17900 | 0.00307 µM | 
COc1cc2nc(N3CCCC3)nc(N)c2cc1OC | 28.2 µM | 17 | 1.66 µM | 
CCCCCCCCNc1nc(N2CCCC2)nc2cc(OC)c(OC)cc12 | 1.48 µM | 1060 | 0.0014 µM | 
CCC(C)Nc1nc(Nc2ccncc2)nc2cc(OC)c(OC)cc12 (stereo not drawn) | 47.7 µM | 16800 | 0.00283 µM | 
CCC(CC)Nc1nc(Nc2cccnc2)nc2cc(OC)c(OC)cc12 | 155 µM | 8190 | 0.019 µM | 
COc1cc2nc(Nc3ccncc3)nc(NC(C)c3ccccc3)c2cc1OC (stereo not drawn) | 62.7 µM | 156000 | 0.0004 µM | 
CCCCNc1nc(N2CCCC2)nc2cc(OC)c(OC)cc12 | 61.8 µM |  | 0.0018 µM | inhibition in vivo at 50 mg/kg (Plasmodium berghei [2]): 60%; MSD (Plasmodium berghei [3]): 6.6 days; Activity (Plasmodium berghei [4]): 10.8%
COc1cc2nc(N3CCCC3)nc(NC(C)c3ccccc3)c2cc1OC (stereo not drawn) [listing 1 of 2 here] | 4.81 µM | 481 | 0.01 µM | inhibition in vivo at 50 mg/kg (Plasmodium berghei [2]): 90.4%; MSD (Plasmodium berghei [3]): 19.8 days; Activity (Plasmodium berghei [4]): 2.5%
CCC(CC)Nc1nc(Nc2ccncc2)nc2cc(OC)c(OC)cc12 | 110 µM | 2130 | 0.0518 µM | 
CCCCNc1nc(Nc2cccnc2)nc2cc(OC)c(OC)cc12 | 150 µM | 5900 | 0.0254 µM | 
CCCCNc1nc(NC(C)C)c2cc(OC)c(OC)cc2n1 | 5.31 µM | 1690 | 0.00314 µM | 
CCNc1nc(Nc2ccncc2)nc2cc(OC)c(OC)cc12.Cl |  |  |  | MSD (Plasmodium berghei [13]): 7 days; inhibition in vivo at 58.4 mg/kg (Plasmodium berghei [14]): 1%
CCCCNc1nc(Nc2ccncc2)nc2cc(OC)c(OC)cc12 | 105 µM |  | 0.00567 µM | 
COc1cc2nc(Nc3ccncc3)nc(NC(C)C)c2cc1OC.Cl.Cl |  |  |  | inhibition in vivo at 58.2 mg/kg (Plasmodium berghei [15]): 39.5%; MSD (Plasmodium berghei [16]): 8.3 days
COc1cc2nc(N3CCCC3)nc(NC(C)c3ccccc3)c2cc1OC (stereo not drawn) [listing 2 of 2 here] |  |  |  | Activity (Plasmodium berghei [17]): Dose dependent effect
COc1cc2nc(Nc3ccncc3)nc(NCc3ccncc3)c2cc1OC | 138 µM | 4470 | 0.0309 µM | 
CCNc1nc(NCc2ccccc2)nc2cc(OC)c(OC)cc12 | 5.44 µM | 367 | 0.0148 µM | 
COc1cc2nc(N3CCC(C(N)=O)CC3)nc(NCc3ccccc3)c2cc1OC | 4.98 µM | 27.7 | 0.18 µM | 
CCCCCCCCNc1nc(Nc2ccncc2)nc2cc(OC)c(OC)cc12.Cl |  |  |  | MSD (Plasmodium berghei [13]): 7.3 days; inhibition in vivo at 58.4 mg/kg (Plasmodium berghei [14]): 54.8%
